Compounds with a hit are over-represented: about 2.4% of the library has one in this group of screens.
DNMT1 inh: inhibitors of human DNMT1; P26358; DNMT1 molecular beacon, Hinp1I cleavage, fluorescence; inhibition (reported as % activation of signal), % at 10 µM; 0.83% of 360,000 active; AID 588458; in the data active = inhibition above about 50%
Target sequence (P26358 504-1616 limits assumed): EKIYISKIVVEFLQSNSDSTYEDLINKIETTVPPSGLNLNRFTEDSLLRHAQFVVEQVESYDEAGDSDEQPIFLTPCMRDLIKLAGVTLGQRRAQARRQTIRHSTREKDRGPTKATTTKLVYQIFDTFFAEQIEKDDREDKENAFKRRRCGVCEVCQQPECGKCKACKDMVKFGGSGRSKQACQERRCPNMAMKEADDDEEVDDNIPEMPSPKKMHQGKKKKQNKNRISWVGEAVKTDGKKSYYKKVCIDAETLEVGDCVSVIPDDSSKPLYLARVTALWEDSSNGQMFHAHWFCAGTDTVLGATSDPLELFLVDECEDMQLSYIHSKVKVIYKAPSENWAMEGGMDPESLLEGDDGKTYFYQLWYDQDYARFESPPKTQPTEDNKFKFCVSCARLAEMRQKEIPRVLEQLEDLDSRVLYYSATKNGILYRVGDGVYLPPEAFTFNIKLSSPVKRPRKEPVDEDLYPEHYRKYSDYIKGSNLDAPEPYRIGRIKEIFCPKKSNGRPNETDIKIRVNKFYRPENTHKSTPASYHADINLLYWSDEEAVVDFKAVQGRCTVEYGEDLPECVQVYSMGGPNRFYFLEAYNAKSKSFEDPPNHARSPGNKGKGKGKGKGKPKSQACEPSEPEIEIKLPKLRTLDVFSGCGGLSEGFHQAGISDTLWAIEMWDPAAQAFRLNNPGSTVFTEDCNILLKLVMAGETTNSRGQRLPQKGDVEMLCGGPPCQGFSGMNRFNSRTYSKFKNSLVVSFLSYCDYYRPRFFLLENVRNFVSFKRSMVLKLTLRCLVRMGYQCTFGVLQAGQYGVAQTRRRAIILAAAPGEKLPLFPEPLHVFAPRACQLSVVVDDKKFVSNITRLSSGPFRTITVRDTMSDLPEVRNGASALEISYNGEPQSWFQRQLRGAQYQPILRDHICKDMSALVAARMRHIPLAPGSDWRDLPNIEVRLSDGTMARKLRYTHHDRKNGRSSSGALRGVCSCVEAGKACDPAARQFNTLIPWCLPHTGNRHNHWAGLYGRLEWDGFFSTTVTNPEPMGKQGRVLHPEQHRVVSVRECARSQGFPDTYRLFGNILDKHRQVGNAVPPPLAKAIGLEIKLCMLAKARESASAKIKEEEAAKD
STEP block: inhibitors of human striatal-enriched phosphatase STEP. AID 588621. P54829. inhibition, % at 20 µM. 0.25% of 360,000 active. recombinant STEP, OMFP fluorogenic substrate, fluorescence;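 active = inhibition at 20 µM, scaled per plate between control wells, above about 37%, limit read from the data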
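System: STEP phosphatase, cell-free reaction; Buffer or medium: Bis-Tris pH 6.0 buffer with DTT, detergent; Incubation: 20 min at room temperature, dark; Measured by: fluorescence, 480/540 nm.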
Scp-1 inhibitor: Scp-1 (human) phosphatase inhibition; inhibition, % at 20 µM; 0.88% of 340,000 active; Recombinant Scp1, phosphopeptide, malachite green phosphate absorbance; Q9GZU7;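 active = inhibition above about 50% at 20 µM, limit read from the data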
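Material – SCP-1 phosphatase catalytic domain, residues 76-261 · Buffer or medium – Acidic Tris acetate buffer with magnesium and detergent · Also added – Phospho 17-mer peptide substrate · Compound – single 20 µM dose, 1% DMSO · Times – 45 min room-temperature reaction, 5 min colour, 30 min stabiliser · Technique – Phosphate-binding colour reagent, absorbance read at 630 nm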
LMPTP inh: blocks human LMPTP phosphatase; P24666; recombinant LMPTP-A, OMFP fluorogenic substrate, fluorescence intensity; inhibition, % at 20 µM; 0.22% of 360,000 active;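 active = compounds that cut the enzyme signal by at least half of the control window in the single-dose screen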
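Test system – LMPTP-A phosphatase enzyme · Quantity – 0.625 nM LMPTP-A final · Reagent – OMFP substrate, 400 µM final · Dosing – one test concentration per compound, 20 µM, with 3% DMSO overall · Timing – 50 min enzyme reaction at room temperature, protected from light · Detection – fluorescence intensity · Controls – substrate-only low control, DMSO enzyme-plus-substrate high control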
NadD inh: NadD (S. aureus) enzyme inhibition; purified NadD enzyme, colorimetric absorbance read-out; inhibition, % at 20 µM; 0.78% of 360,000 active; in the data active = inhibition above about 26%
SUMO1 PPI mod: modulators of human SUMO1-mediated protein-protein interactions; 0.33% of 360,000 active; inhibition, % at 20 µM; AID 602429; P63165; SUMO1 binding to a labelled peptide, TR-FRET, 1 h; in the data active = inhibition above about 37%
Beacon interf DR: shows spectral interference in the DNMT1 beacon assay. IC50, µM. shares compounds with DNMT1 inh. AID 602382. molecular beacon fluorescence, spectral interference counter-screen. 200 tested, under 10 active
DNMT1 inh conf: confirmation of human DNMT1 inhibitors | AID 602385 | inhibition, % at 10 µM | shares compounds with DNMT1 inh | 8% of 2,300 active | DNMT1 molecular beacon HinP1I cleavage, fluorescence;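 active = average inhibition of at least 30% in the single-concentration confirmation test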
Beacon interf: counter-screen for DNMT1 inhibitors: spectral interference; shares compounds with DNMT1 inh; DNMT1 molecular beacon spectral interference counterscreen, fluorescence 485/520; activation (fluorescence interference), % at 10 µM; 1% of 2,300 active; AID 602387;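 active = activation of at least 30% at 10 µM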;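 note: DNMT1 catalytic domain with a HinP1I cleavage step and a FAM/dabcyl DNA beacon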
STEP conf: confirmation of human STEP phosphatase inhibitors; shares compounds with STEP block; recombinant STEP, OMFP fluorogenic substrate, fluorescence; inhibition, % at 20 µM; 32% of 520 active; AID 623866
NadD inh conf: confirmation of Staphylococcus aureus NadD inhibitors; shares compounds with NadD inh; inhibition, % at 20 µM; purified S. aureus NadD, colorimetric enzyme assay; 13% of 2,000 active; in the data active = inhibition mostly above about 42%, no sharp cut-off; inactive = mostly below about 42%
Hits are given with their value; i = inactive; nt = not tested or not shown. Unless noted, the rule behind the calls is not given here.

SMILES	DNMT1 inh	STEP block	Scp-1 inhibitor	LMPTP inh	NadD inh	SUMO1 PPI mod	DNMT1 inh conf	Beacon interf	NadD inh conf	others
O=C(CSC1=NS(=O)(=O)c2cc(Cl)ccc2N1)Nc1cccc(F)c1	i	i	i	i	i	i	nt	nt	nt
C=CCNc1nc(C(=O)OCC(=O)Nc2c(Cl)cccc2C(F)(F)F)cs1	i	i	i	i	i	i	nt	nt	nt
O=C1NC(=Nc2cccnc2)S/C1=C\c1cccc(F)c1	i	57	i	i	i	i	nt	nt	nt	STEP conf=i
CCN(CC)CCCN(C(=O)c1ccc(Br)cc1)c1nc(-c2ccc(OC)cc2)cs1	i	i	i	i	i	i	nt	nt	nt
Cc1cc(C)c(S(=O)(=O)N2CCCCC2CCNC(=O)C(=O)NC2CC2)c(C)c1 (stereo unspecified)	i	i	i	i	i	i	nt	nt	nt
COc1ccc(NC(=O)CSc2nc3c(cc2C#N)CN(C)CC3)cc1	71	i	i	i	30	i	i	i	i
O=C(COC(=O)/C=C/c1cccc(Br)c1)NC1CCCC1	i	i	i	i	i	i	nt	nt	nt
O=C(/C=C/c1ccc(Br)cc1)NC(=S)Nc1ccc(S(=O)(=O)Nc2nccs2)cc1	86	i	i	i	54	94	67	i	i	Beacon interf DR=i
CC1CCC(NC(=O)COC(=O)c2ccco2)CC1 (stereo unspecified)	i	i	i	i	i	i	nt	nt	nt
COCc1ccc(CN2CCCCC2C(=O)Nc2ccc(Oc3ccccc3)nc2)o1 (stereo unspecified)	i	i	i	i	i	i	nt	nt	nt
COc1ccccc1/C=C/C=N/NC(=O)c1cc(-c2ccco2)[nH]n1	61	i	i	67	43	i	i	i	54
Cc1ccc(C2NC(=O)c3ccccc3O2)cc1 (stereo unspecified)	i	i	i	i	i	i	nt	nt	nt
O=C(Nc1ccc(N2CCCC2)cc1)c1cc(Br)ccc1Cl	50	i	i	i	41	i	i	i	55
Cn1c(=O)c(=O)n(C)c2cc(S(=O)(=O)N3CCCC3C(=O)NCc3ccco3)ccc21 (stereo unspecified)	i	i	i	i	i	i	nt	nt	nt
C[C@@H]1CN([C@H](C)CO)C(=O)CCCn2nncc2CO[C@H]1CN(C)S(=O)(=O)c1ccccc1F	i	i	nt	i	i	i	nt	nt	nt
CC(C(=O)Nc1nccs1)N1C(=O)C2CC=CCC2C1=O (stereo unspecified)	i	i	i	i	i	i	nt	nt	nt
Cc1nn(Cc2c(Cl)cccc2Cl)c(C)c1NC(=O)c1cn(-c2ccccc2)nc1-c1ccccc1	68	i	i	i	34	i	i	i	i
CCC(C)c1ccc(NC(=O)COC(=O)c2nc3nccc(C)n3n2)cc1 (stereo unspecified)	i	i	i	i	i	i	nt	nt	nt
COC(=O)c1sc2nc(C)nc(SCC(=O)C(C)(C)C)c2c1C	i	i	i	i	i	i	nt	nt	nt
CC1(C)CC(NNCCC#N)=CC(=[N+]2CCCC2)C1	i	i	i	i	i	i	nt	nt	nt
CN(CC(=O)Nc1ccc(F)cc1)C(=O)CN1C(=O)NC(CCc2ccccc2)C1=O (stereo unspecified)	i	i	nt	i	i	i	nt	nt	nt
O=C1C=C(Nc2cccnc2)c2ccccc2C1=O	i	i	i	i	i	i	nt	nt	nt
O=C(Oc1cccc(NC(=O)c2ccco2)c1)c1ccc(Br)c(S(=O)(=O)N2CCCCC2)c1	i	i	i	i	i	i	nt	nt	nt
CC1CCCCN1S(=O)(=O)c1ccc(C(=O)Nc2ccccc2-c2nc3ccccc3[nH]2)cc1 (stereo unspecified)	i	i	i	i	i	i	nt	nt	nt
CCOc1ccc(-c2nnc(SCC(=O)Nc3ccc4c(c3)c3ccccc3n4CC)n2N)cc1	59	i	i	i	31	i	i	i	i
SMILES	DNMT1 inh	STEP block	Scp-1 inhibitor	LMPTP inh	NadD inh	SUMO1 PPI mod	DNMT1 inh conf	Beacon interf	NadD inh conf	others
CC(=O)Nc1ccc(C(=O)CN2CCN(c3ccccc3)CC2)cc1	i	47	i	i	i	70	nt	nt	nt	STEP conf=i
Cc1ccc(C(=O)Nc2ccc(N3CCCC3)cc2)c(C)c1	54	i	i	i	32	i	i	i	i
COc1cc(NC(C)=O)c2ncccc2c1NC(C)=O	i	i	i	i	i	i	nt	nt	nt
Nc1nc(-c2cc(O)ccc2[N+](=O)[O-])cc(-c2ccccc2)c1[N+](=O)[O-]	60	i	i	i	53	50	i	i	i
O=C(N/N=C/c1coc2ccccc2c1=O)c1cn(-c2ccccc2)nc1-c1ccc(F)cc1	59	i	i	i	34	i	i	i	i
CCN1CCN(c2nc(C)nc3c2sc(=S)n3C)CC1	i	93	i	i	i	i	nt	nt	nt	STEP conf=i
Cc1ccc(-c2cc(-c3ccc(F)cc3)nc(N)c2C#N)o1	i	i	i	i	i	i	nt	nt	nt
CC(=O)Nc1ccc(/C=C2\Sc3ccccc3C2=O)cc1	i	43	i	i	i	i	nt	nt	nt	STEP conf=i
O=[N+]([O-])c1ccc(S(=O)(=O)NCCc2ccncc2)cc1	i	i	i	i	i	i	nt	nt	nt
Cc1cccc2sc(NNC(=O)c3cc(-c4cccs4)nc4ccccc34)nc12	69	i	i	i	49	i	i	i	48
CC(=O)Nc1ccc(S(=O)(=O)NCC(=O)OCC(=O)NCCc2ccccc2)cc1	i	i	nt	i	i	i	nt	nt	nt
COc1ccc(N2CCN(C(c3cccs3)C(C)NC(=O)C(=O)N3CCCC3)CC2)cc1 (stereo unspecified)	i	60	i	i	i	i	nt	nt	nt	STEP conf=i
O=C(Nc1ccc(N2CCCC2)cc1)c1ccccc1[N+](=O)[O-]	70	i	i	i	27	i	i	i	i
COc1ccccc1Nc1ccc(C(=O)NCc2cccs2)cn1	i	i	i	i	i	i	nt	nt	nt
O=C(CN1C(=O)C2CC=CCC2C1=O)Nc1ccccc1N1CCCC1 (stereo unspecified)	i	i	i	i	i	i	nt	nt	nt
COc1ccc(Cl)cc1N1C(=O)CC(N2CCN(S(=O)(=O)c3ccccc3F)CC2)C1=O (stereo unspecified)	i	i	i	i	i	i	nt	nt	nt
COc1cc(/C=c2\sc3n(c2=O)CCCN=3)ccc1O	i	i	i	i	i	i	nt	nt	nt

Screens from PubChem BioAssay.
